The list is not random: actives were taken first. Their share in the collection is about 1.9%.
core dimer inh – inhibitors of HCV core protein dimerization, primary screen, biochemical, TR-FRET, high-throughput; TR-FRET GST/Flag-core106 dimerization, 1536-well; inhibition, % at 5 µM; 0.33% of 300,000 active; AID 1899, 2009;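 active = inhibition above the mean of all tested compounds plus 3 SD, set per screening campaign, cut at about 45% in these data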
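System – GST-tagged and Flag-tagged HCV core protein residues 1-106 · Repeats – one well for each compound · Technique – TR-FRET 671 and 617 nm emission · Doses – one concentration, 5 µM, in 0.5% DMSO · Times – 4 h, 22.5 °C incubation · Also added – Eu donor and XL665 acceptor anti-tag antibodies · Measure – percent inhibition of core106 dimerization signal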
PP1 inh – PP1-alpha phosphatase inhibitors, primary screen, counter-screen for PP5 inhibitor project, biochemical, fluorescence, OMFP substrate, single point; Serine/threonine-protein phosphatase PP1-alpha catalytic subunit (Homo sapiens), P62136; purified PP1alpha; inhibition, % at 6.7 µM; 0.9% of 320,000 active;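 active = inhibition above the mean inhibition of all tested compounds plus 3 SD, computed separately for each screening campaign, cut at about 15% in these data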
Target sequence (P62136 whole entry, looked up): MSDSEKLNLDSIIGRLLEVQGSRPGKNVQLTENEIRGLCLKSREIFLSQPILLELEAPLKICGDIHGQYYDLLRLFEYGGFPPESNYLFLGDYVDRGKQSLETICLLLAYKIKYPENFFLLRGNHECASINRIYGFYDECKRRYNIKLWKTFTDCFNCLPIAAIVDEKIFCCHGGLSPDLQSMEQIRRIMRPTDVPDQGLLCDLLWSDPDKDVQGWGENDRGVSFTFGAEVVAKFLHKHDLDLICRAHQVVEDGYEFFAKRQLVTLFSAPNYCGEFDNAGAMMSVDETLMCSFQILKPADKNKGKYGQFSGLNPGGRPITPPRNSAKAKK
ZTA DNA inh – counter-screen for EBNA-1 inhibitors: inhibitors of Epstein-Barr virus ZTA | 0.15% of 320,000 active | inhibition, % at 11 µM | AID 2234 | ZTA-DNA binding, fluorescence polarization | P03206; in the data active = inhibition above about 33%
Target sequence (P03206 whole entry, looked up): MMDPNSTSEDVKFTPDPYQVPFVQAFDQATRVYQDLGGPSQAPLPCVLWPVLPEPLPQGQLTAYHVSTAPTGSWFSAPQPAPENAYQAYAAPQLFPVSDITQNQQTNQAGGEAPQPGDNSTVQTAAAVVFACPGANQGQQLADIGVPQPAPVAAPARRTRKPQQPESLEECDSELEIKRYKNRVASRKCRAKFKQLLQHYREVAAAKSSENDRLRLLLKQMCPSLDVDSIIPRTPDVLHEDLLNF
NS3 helicase inh – inhibitors of HCV NS3 helicase, primary screen, biochemical, Cy5 molecular beacon fluorescence; 0.56% of 290,000 active; AID 1800, 2009; Hepatitis C virus NS3 helicase; inhibition, % at 10.9 µM; NS3 helicase DNA unwinding;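 active = inhibition above the mean of all tested compounds plus 3 SD, set per campaign, cut at about 35% in these data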;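 note: 0% = DMSO wells and 100% = thioflavine S control wells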
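Material: hepatitis C virus NS3 helicase domain fragment enzyme; measured by: Cy5 fluorescence, 0 and 60 min reads; control set: DMSO and thioflavine S; incubation: 60 min unwinding reaction at 25 °C after ATP addition; read-out basis: % inhibition from 60/0 min fluorescence ratio, DMSO 0%, thioflavine S 100%; repeats: singlicate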
EBNA-1 inhibitor – EBNA-1 DNA-binding inhibitors, primary screen, biochemical, fluorescence polarization; inhibition, % at 14.8 µM; AID 1950, 2009; 0.34% of 300,000 active; in the data active = inhibition above about 28%
* = called active by the depositor; . = no result given.

SMILES	core dimer inh	PP1 inh	ZTA DNA inh	NS3 helicase inh	EBNA-1 inhibitor
O=C(CSc1nnc(SCc2cccc3ccccc23)s1)N/N=C/C=C/c1ccccc1[N+](=O)[O-]	8	16*	10	-8	14
Cc1ccc2cc([N+](=O)[O-])ccc2n1	0	1	-11	-7	0
COc1cccc(CN2CC(C(=O)NCCOc3ccccc3)CCC2=O)c1 (stereo not given)	0	-3	7	8	-8
Nc1nnc(SCc2c(F)cccc2Cl)s1	-1	-1	7	-1	14
COc1ccc(Cc2nnc(NC(=O)Cc3cccs3)s2)cc1OC	74*	1	-5	4	3
COc1ccc(CCn2c(-c3ccco3)nc3nc4ccccc4nc32)cc1	56*	4	-3	7	0
COc1ccc(/C=C2\N=C(SC)N(c3ccccc3OC)C2=O)cc1	4	2	5	-9	-2
C=CCn1c(SCC(=O)NC2CCCC2)nc2scc(-c3ccco3)c2c1=O	55*	5	1	25	-6
COc1ccc(-n2c(=S)[nH]c3cc(C(=O)N4CCN(c5ccccc5)CC4)ccc3c2=O)cc1	12	-1	7	0	14
C=CCn1c(=O)c2ccccc2n2c(SCC(=O)NCC)nnc12	0	0	-6	3	-6
CCOc1ccc(S(=O)(=O)N2CCC(C(=O)N3CCc4ccccc4C3)CC2)cc1	15	3	3	-15	1
Cn1ccnc1SCC(=O)Nc1sccc1C#N	71*	2	-4	9	0
CCC(C)(C)NC(=O)C(c1ccncc1)N(C(=O)Cn1nnc2ccccc21)c1cc2c(cc1C(C)=O)OCO2 (stereo not given)	-1	-4	-16	-9	-3
O=c1cc(O)c2c(=O)n(-c3ccccc3)c3c(c2o1)CCCCCC3	1	17*	5	-1	-1
CC(NC(=O)c1ccc(CS(C)(=O)=O)cc1)c1cccc2ccccc12 (stereo not given)	3	0	-6	2	-2
O=C(c1ccccc1)c1coc2c1C(=O)c1ccccc1C2=O	1	0	-22	11	5
O=C(NNC(=O)c1ccccc1F)c1cccc(-n2cccc2)c1	53*	6	3	.	5
CCc1cccc(CC)c1NC(=S)NCC(c1cccnc1)N(C)C (stereo not given)	-5	-6	-30	-4	-2
Cc1ccc(NC(=O)CC2C(=O)NCCN2C(=O)c2ccc(F)cc2)cc1 (stereo not given)	-2	-4	-24	13	-1
CCOc1ccc(C(C(=O)NCC2CCCO2)N(Cc2cccnc2)C(=O)c2snc(C(N)=O)c2N)cc1 (stereo not given)	.	.	.	2	.
Cc1ccc(-n2c(N)c(C(=O)Nc3c(C)n(C)n(-c4ccccc4)c3=O)c3nc4ccccc4nc32)cc1C	30	11	0	72*	3
C(=C\c1ccccc1)/C=N/Nc1nc2ccccc2[nH]1	-23	16*	-19	-10	4
CC(C)n1c(=S)[nH]c2scc(-c3cccs3)c2c1=O	65*	9	1	25	4
COc1cccc(NC(=O)C2CCCN2C(=O)NC2CCCCC2)c1 (stereo not given)	8	-1	8	9	6
COc1ccc2c(CC(=O)Nc3ccc(OC)c(NS(=O)(=O)c4ccc(F)cc4)c3)coc2c1	68*	2	0	-10	-7
SMILES	core dimer inh	PP1 inh	ZTA DNA inh	NS3 helicase inh	EBNA-1 inhibitor
C=CCSC1=N/C(=C\c2ccc3c(c2)OCO3)C(=O)S1	6	-2	-6	29	-2
O=C(NN1C(=O)/C(=C\c2ccc(O)c([N+](=O)[O-])c2)SC1=S)c1ccccc1Cl	-7	16*	12	0	-8
CCc1ccc(Nc2nc(N)nc(CSc3nnnn3-c3ccccc3)n2)cc1	4	16*	3	-83	-8
CS(=O)(=O)c1ccccc1-c1nnc(NC(=O)COc2ccc(Cl)cc2)o1	0	0	-18	.	-5
COc1ccc(OC)c(N2Cc3cc(C)c(C)cc3C2)c1	41	17*	-9	13	-7
COc1cc(-c2nc3cc(C)ccn3c2NC2CCCCC2)ccc1-c1ccc(C(C)=O)cc1	31	18*	2	.	1
Cc1cccc(N2CC(C(=O)Nc3nnc(SCC(=O)NCC4CCCO4)s3)CC2=O)c1 (stereo not given)	65*	-1	-3	20	-7
COc1ccc(C2=NN(c3nc(-c4ccccc4)c(CC(=O)O)s3)C(c3ccco3)C2)cc1 (stereo not given)	87*	9	-6	30	40*
COC(=O)CCC(=O)OC1(C)C(=O)C2=CN(CC3CC3)C(c3ccc(OC)cc3)=CC2=C(Br)C1=O (stereo not given)	-2	17*	-6	.	8
CCNC(=O)CSc1ncnc2sccc12	58*	3	4	8	0
O=C(Cc1ccccc1)Nc1ccc2c(c1)CCC2	1	-4	12	2	-12
CCC(C)Oc1ccc(C(=O)Nc2ccc(CN3CCOCC3)cc2)cc1 (stereo not given)	.	.	.	-22	.
Cc1cc(/C=N/NC(=O)CC#N)c(C)n1-c1ccc([N+](=O)[O-])cc1	5	5	-3	-4	4
O=C(Nc1oc2ccccc2c(=O)c1-c1ccc(Br)cc1)c1ccco1	63*	0	2	16	-21
Cc1onc(-c2ccccc2)c1C(=O)Nc1sc2c(c1C(N)=O)CCC2	62*	6	0	10	-21
O=[N+]([O-])c1cc(S(=O)(=O)N2CCCCC2)ccc1NCCN1CCOCC1	4	-1	-6	-7	-2
CC1(C)CC(=O)C2=C(C1)NC(Nc1nc3ccccc3o1)=NC2c1ccccn1 (stereo not given)	4	-1	3	8	-2
CCN1CCN(Cc2ccc(NC(=O)c3cc(NC(=O)N4CCNC4=O)cc(OC)c3)cc2C(F)(F)F)CC1	-11	-1	2	.	15
Cc1ccc(S(=O)(=O)Nc2ccccc2C(=O)Nc2nc(-c3ccc(F)cc3)cs2)cc1	26	17*	18	-5	12
Cc1c(C(=O)Nc2cccc([N+](=O)[O-])c2)sc2ncn(CC(=O)N3CCOCC3)c(=O)c12	-13	1	-2	3	-4
O=c1[nH]c(CN2CCN(S(=O)(=O)/C=C/c3ccccc3)CC2)nc2ccccc12	-1	2	2	-10	3
O=C(Nc1nc2c(Cl)cccc2s1)C1CC1	-3	0	17	2	10
Cc1cc(N2C(=O)C(O)=C(C(=O)c3cc4ccccc4o3)C2c2cccc(Cl)c2)no1 (stereo not given)	-8	27*	10	19	5

From PubChem BioAssay
